Among the data in ChEMBL document CHEMBL4613320, “Artemisinin Derivatives with Antimelanoma Activity Show Inhibitory Effect against Human DNA Topoisomerase 1” (ACS Med Chem Lett, 2020) are inhibition and IC50 values, retold here.

Calls of active or inactive are those of the source. The rule behind the calls is not given here.

In assay [1] the target is T1, DNA topoisomerase 1 (Homo sapiens) (UniProt P11387).
T1 sequence (whole entry): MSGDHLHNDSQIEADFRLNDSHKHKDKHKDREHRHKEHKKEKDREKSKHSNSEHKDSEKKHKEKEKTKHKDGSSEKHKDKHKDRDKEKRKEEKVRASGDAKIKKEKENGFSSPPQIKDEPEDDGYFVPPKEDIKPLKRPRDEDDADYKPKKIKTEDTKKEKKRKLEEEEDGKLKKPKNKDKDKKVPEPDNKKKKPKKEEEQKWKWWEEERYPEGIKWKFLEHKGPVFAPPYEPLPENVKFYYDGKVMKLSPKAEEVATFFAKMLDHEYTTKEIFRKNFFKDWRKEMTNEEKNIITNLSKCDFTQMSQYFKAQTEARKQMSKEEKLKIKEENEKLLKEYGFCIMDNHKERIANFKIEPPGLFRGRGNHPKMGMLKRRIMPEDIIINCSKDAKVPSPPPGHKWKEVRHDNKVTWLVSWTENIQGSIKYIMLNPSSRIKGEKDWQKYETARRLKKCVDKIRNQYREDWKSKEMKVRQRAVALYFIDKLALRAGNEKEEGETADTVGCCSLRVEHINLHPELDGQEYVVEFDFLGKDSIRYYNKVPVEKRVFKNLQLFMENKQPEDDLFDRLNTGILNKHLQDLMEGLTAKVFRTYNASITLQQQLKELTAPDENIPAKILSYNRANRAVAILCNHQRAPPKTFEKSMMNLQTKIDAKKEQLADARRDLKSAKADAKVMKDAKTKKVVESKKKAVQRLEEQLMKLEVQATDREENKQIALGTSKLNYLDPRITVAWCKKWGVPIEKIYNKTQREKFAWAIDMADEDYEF
Description: Inhibition of human TOP1B expressed in Saccharomyces cerevisiae EKY3 lacking top1 assessed as reduction in yeast cell growth at 30 uM. The procedure, abridged: (§1)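 Wild-type human Top1 overexpressed from plasmids under the Gal-1–10 promoter in S. cerevisiae EKY3, which lacks the endogenous enzyme. Yeast growth sensitivity scored across compound concentrations. Controls were untreated cells and DMSO vehicle.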

For assay [2], the target named is T1, DNA topoisomerase 1 (Homo sapiens). Description: Inhibition of human TOP1B-medaited negatively supercoiled pBlue-Script KSII(+) DNA relaxation at 0.3 to 30 uM by ethidium bromide staining based gel electrophoresis method.
A short description of assay [3]: Cytotoxicity against human C3PV cells assessed as reduction in cell viability measured after 24 hrs by MTT assay. Type of assay: cell-based. (In general: Formazan colour is commonly taken as a measure of viable cells.)
Assay [4] concerns RPMI-7951. Description: Cytotoxicity against human RPMI7951 cells assessed as reduction in cell viability measured after 24 hrs by MTT assay. Type of assay: functional, cell-based. The following applies: RPMI-7951, 24 h.
For assay [5], the system named is SK-MEL-24. Description: Cytotoxicity against human SK-MEL-24 cells assessed as reduction in cell viability measured after 24 hrs by MTT assay. Type of assay: functional, cell-based. The following applies: SK-MEL-24, 24 h.
Assay [6] addresses T1, DNA topoisomerase 1 (Homo sapiens). The assay can be described thus: Inhibition of human TOP1B expressed in Saccharomyces cerevisiae EKY3 lacking top1 assessed as reduction in yeast cell growth at 1 to 30 uM. The procedure, abridged:
as §1

Assay [7] is filed under the species Homo sapiens. Description: Inhibition of human TOP1B G363C mutant expressed in Saccharomyces cerevisiae EKY3 lacking top1 assessed as reduction in yeast growth at 1 to 30 uM. The procedure, abridged: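 Human Top1 G363C mutant (glycine 363 to cysteine, camptothecin-resistant) expressed from plasmids under the Gal-1–10 promoter in S. cerevisiae EKY3, which lacks the endogenous enzyme. Yeast growth sensitivity read at a range of compound concentrations. Controls were untreated cells and DMSO vehicle.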

In assay [8] the target is T1, DNA topoisomerase 1 (Homo sapiens). The assay can be described thus: Inhibition of human TOP1B expressed in Saccharomyces cerevisiae EKY3 lacking top1 assessed as reduction in yeast growth at 3 uM. The essentials: as §1
For assay [9] the target is unchanged. Description: Inhibition of human TOP1B-medaited negatively supercoiled pBlue-Script KSII(+) DNA relaxation at 300 nM by ethidium bromide staining based gel electrophoresis method.
Assay [10] has the same target. The assay can be described thus: Inhibition of human TOP1B expressed in Saccharomyces cerevisiae EKY3 lacking top1 assessed as reduction in yeast cell growth at 10 uM. The procedure, abridged:
as §1

Assay [11] has the same target. The assay can be described thus: Inhibition of human TOP1B expressed in Saccharomyces cerevisiae EKY3 lacking top1 assessed as induction of cell cycle defect at 30 uM measured after 24 hrs.

Take `C[C@H]1[C@H](OC(=O)CCC(=O)O)O[C@@H]2O[C@@]3(C)CC[C@H]4[C@H](C)CC[C@@H]1[C@@]24OO3`: the inhibition entry in [1] was “inactive”. Moreover, in [2], the inhibition entry was “Active”.
In general, IC50 refers to the concentration at which inhibition is half-maximal. With `CC[C@@]1(O)C(=O)OCc2c1cc1n(c2=O)Cc2cc3ccccc3nc2-1` [CAMPTOTHECIN], the IC50 in assay [3] was determined as 450 nM; in assay [4], 220 nM; in assay [5], 460 nM.
Turning to `CC[C@@]1(OC(=O)CCC(=O)O[C@@H]2O[C@@H]3O[C@]4(C)CC[C@H]5[C@H](C)CC[C@@H]([C@H]2C)[C@@]35OO4)C(=O)OCc2c1cc1n(c2=O)Cc2cc3ccccc3nc2-1`, the inhibition result in assay [6] and in assay [2] was “Active” in each case. For the same compound, the IC50 in assay [3] was 300 nM; in [4], 17300 nM; in assay [5] it was 850 nM.
Take `CCc1c2c(nc3ccc(O)cc13)-c1cc3c(c(=O)n1C2)COC(=O)[C@]3(O)CC` [7-ETHYL-10-HYDROXYCAMPTOTHECIN]: the IC50 in assay [3] was found to be 510 nM; in assay [4], 260 nM; in assay [5], 480 nM.
For `COc1cc(/C=C/C(=O)CC(=O)/C=C/c2ccc(OC(=O)CCC(=O)O[C@@H]3O[C@@H]4O[C@]5(C)CC[C@H]6[C@H](C)CC[C@@H]([C@H]3C)[C@@]46OO5)c(OC)c2)ccc1O`, the inhibition entry in assay [1] and in [2] was “Active” throughout.
Turning to `C[C@H]1[C@H](O)O[C@@H]2O[C@@]3(C)CC[C@H]4[C@H](C)CC[C@@H]1[C@@]24OO3`, the inhibition result in [1] was “inactive”.
Turning to `C[C@@H]1CC[C@H]2[C@@H](C)C(=O)O[C@@H]3O[C@@]4(C)CC[C@@H]1[C@]32OO4`, in assay [6], the inhibition result is “inactive”.
Take `CCc1c2c(nc3ccc(OC(=O)CCC(=O)O[C@@H]4O[C@@H]5O[C@]6(C)CC[C@H]7[C@H](C)CC[C@@H]([C@H]4C)[C@@]57OO6)cc13)-c1cc3c(c(=O)n1C2)COC(=O)[C@]3(O)CC`: the inhibition entry in [7], in [8] and in [9] was “Active” in each case. Further, the half-maximal inhibitory concentration (IC50) was found to be 3200 nM in assay [3], 50 nM in assay [4] and 320 nM in assay [5].
In the case of `C[C@H]1[C@H](OC(=O)CCC(=O)OCCc2ccc(O)cc2)O[C@@H]2O[C@]3(C)CC[C@H]4[C@H](C)CC[C@@H]1[C@@]24OO3`, the inhibition entry in assay [10], in assay [2] and in assay [11] was “Active” in each case. Further, the inhibition entry in assay [7] was “inactive”.
For `C[C@H]1[C@H](OCCc2ccc(O)cc2)O[C@@H]2O[C@]3(C)CC[C@H]4[C@H](C)CC[C@@H]1[C@@]24OO3`, the inhibition result in [1] is “Active”.
For the compound `C[C@H]1[C@H](OC(=O)CCC(=O)Oc2ccc(CCO)cc2)O[C@@H]2O[C@]3(C)CC[C@H]4[C@H](C)CC[C@@H]1[C@@]24OO3`, the inhibition entry in assay [10] and in assay [2] was “Active” throughout. Further, the inhibition entry in assay [7] was “inactive”.
Consider `C=C(C)[C@H]1CC=C(COC(=O)CCC(=O)O[C@@H]2O[C@@H]3O[C@@]4(C)CC[C@H]5[C@H](C)CC[C@@H]([C@H]2C)[C@@]35OO4)CC1`, for which, in assay [6], the inhibition result was “inactive”.
As to `CC(=O)O[C@H]1C(=O)[C@@]2(C)[C@H]([C@H](OC(=O)c3ccccc3)[C@]3(O)C[C@H](OC(=O)[C@H](O)[C@@H](NC(=O)c4ccccc4)c4ccccc4)C(C)=C1C3(C)C)[C@]1(OC(C)=O)CO[C@@H]1C[C@@H]2O` [PACLITAXEL], the figures for the half-maximal inhibitory concentration (IC50) in assay [3], in [4] and in assay [5] were 78900 nM, 13 nM and 4730 nM, respectively.
On to `COc1cc(/C=C/C(=O)CC(=O)/C=C/c2ccc(OC(=O)CCC(=O)O[C@@H]3O[C@@H]4O[C@]5(C)CC[C@H]6[C@H](C)CC[C@@H]([C@H]3C)[C@@]46OO5)cc2)ccc1OC(=O)CCC(=O)O[C@@H]1O[C@@H]2O[C@]3(C)CC[C@H]4[C@H](C)CC[C@@H]([C@H]1C)[C@@]24OO3`, for which the inhibition entry in assay [6] was “inactive”.
